Results on seven compounds are retold here after PMC7586407 (Journal of Medicinal Chemistry, 2020).

Data set [1] deals with T1, MIF (Homo sapiens, UniProt P14174).
T1 sequence (P14174 2-115 limits assumed): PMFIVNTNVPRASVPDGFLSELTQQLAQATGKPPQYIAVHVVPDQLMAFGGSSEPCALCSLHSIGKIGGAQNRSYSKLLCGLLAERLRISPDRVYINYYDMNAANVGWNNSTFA
As to the kind of experiment: MIF tautomerase activity assay with 4-HPP as substrate. The settings on record: for LE (ligand efficiency): LE = 1.4(−log IC50)/N; for LLE (lipophilic ligand efficiency): LLE = pIC50 – C log P.

For data set [2], the target named is T1, MIF. Briefly: FID assay with 7 as fluorescent indicator. Type of data set: binding. The following applies: 7 50 nM, MIF 100 nM, PBS pH 7.4; calculated from EC50 by eq 1.
Data set [3] in a line: Fluorescence quantum yield and fluorescence lifetime. Type of data set: physicochemical. The following applies: relative to 4-MU, excitation 330 nm.
Data set [4] relates to MIF-induced ERK phosphorylation in A549 cells. Briefly: MIF-induced ERK phosphorylation, Western blot. In kind it is cell-based. The settings on record: 10 μM, 150 ng/mL MIF.
The target in data set [5] is bovine serum albumin (BSA) (Bos taurus, UniProt P02769). Briefly: Fluorescence quenching control with BSA. In kind it is binding. The following applies: 800 nM BSA, 50 nM fluorophore.
bovine serum albumin (BSA), sequence (P02769 25-607): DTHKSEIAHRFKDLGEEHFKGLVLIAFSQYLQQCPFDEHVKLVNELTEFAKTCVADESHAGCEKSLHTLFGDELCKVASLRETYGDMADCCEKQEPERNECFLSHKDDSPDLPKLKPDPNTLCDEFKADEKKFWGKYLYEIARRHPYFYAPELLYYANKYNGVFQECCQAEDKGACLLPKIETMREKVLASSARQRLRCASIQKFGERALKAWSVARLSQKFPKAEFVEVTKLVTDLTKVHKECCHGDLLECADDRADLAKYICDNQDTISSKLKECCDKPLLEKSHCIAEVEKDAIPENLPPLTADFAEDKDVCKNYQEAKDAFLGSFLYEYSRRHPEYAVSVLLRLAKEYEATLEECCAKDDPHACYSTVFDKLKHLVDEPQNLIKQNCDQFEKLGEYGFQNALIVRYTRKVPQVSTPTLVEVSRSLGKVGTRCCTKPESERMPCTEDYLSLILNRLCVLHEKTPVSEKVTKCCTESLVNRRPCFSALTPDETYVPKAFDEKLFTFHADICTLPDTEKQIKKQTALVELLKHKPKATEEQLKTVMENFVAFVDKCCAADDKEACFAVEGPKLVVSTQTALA
The test system of data set [6] is A549 cells. As to the kind of experiment: MTS cell viability assay. In kind it is cell-based. The following applies: concentrations below 20 μM, 24 h of treatment. A general note: Formazan colour is commonly taken as a measure of viable cells.
The test system of data set [7] is A549 cells. As to the kind of experiment: Colony formation. Type of data set: cell-based. The following applies: 10 days. In short, it runs like this: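 A549 cells seeded at 100 cells/well in RPMI with 10% FBS and 100 U/mL penicillin/streptomycin, then incubated overnight. Exposed to test compound for 10 days; final DMSO 0.2%, with 0.2% DMSO as vehicle control. Fixed with 4% paraformaldehyde (20 min), stained with 0.5% crystal violet (20 min), photographed and image-analysed. A colony is an aggregate of >50 cells.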

In a further data set the target is T2, MIF–sCD74 interaction (Homo sapiens, UniProt P14174).
T2 sequence (P14174 2-115 limits assumed): T1 sequence (P14174 2-115 limits assumed)
Briefly: ELISA of MBP–sCD74 binding to coated MIF. The settings on record: at concentrations up to 50 μM. In short, it runs like this: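 Recombinant C-terminal His-tagged human MIF (E. coli-expressed, Ni-purified) coated at 250 nM overnight at 4 °C, then blocked with 2% BSA and washed. His/MBP-purified MBP–sCD74 (500 nM) was premixed with test compound (1–100 μM, added in DMSO) for 10 min at RT, then applied to wells for 30 min at RT. Controls: DMSO vehicle and no-sCD74. Detection used rabbit anti-CD74 (1:1000) then goat anti-rabbit HRP (1:1000), each 30 min at RT.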
A general note: In an ELISA, binding on a coated surface is turned into a signal by an enzyme label.

The target of data set [8] is T1, MIF. As to the kind of experiment: FID assay with 6d as fluorescent indicator. Type of data set: binding.

In general, Ki refers to a dissociation constant, usually derived from enzyme kinetics or from competition with a known ligand. The term Kd denotes the equilibrium constant for the complex coming apart. Usually IC50 stands for the point on the concentration scale where inhibition reaches its midpoint. Low readings indicate greater potency, high ones weaker potency. One may read the EC50 as the midpoint of the concentration-response curve. Low readings indicate an effect from little substance, high ones a need for much substance.

Consider “4-(4-(isoquinolin-3-yl)-1H-1,2,3-triazol-1-yl)phenol [Compound 10, reference compound]”, for which the Ki at MIF [1] (4-HPP conversion assay, Ki = IC50/(1 + 0.5/Km)) amounted to 440 ± 30 nM. For the same compound, the Kd on MIF [2] is 470 ± 80 nM.
For the compound `O=c1oc2cc(O)ccc2cc1-c1ccccc1` [Compound 6a, 7-Hydroxy-3-phenyl-2H-chromen-2-one], the “enhanced potency compared to inhibitor 2” value on MIF [1] (Ki ratio vs 2) turned out to be 10 fold.
Turning to `COc1ccc(-c2cc3ccc(O)cc3oc2=O)cc1` [Compound 6d, 7-Hydroxy-3-(4-methoxyphenyl)-2H-chromen-2-one], the fluorescence quantum yield in data set [3] is given as 0.25.
On to `O=C(O)c1ccc(-c2ccc(-c3cc4ccc(O)cc4oc3=O)cc2)cc1` [Compound 7, 4′-(7-Hydroxy-2-oxo-2H-chromen-3-yl)-[1,1′-biphenyl]-4-carboxylic Acid], for which, in data set [4], the “MIF-induced ERK phosphorylation” value is recorded as “attenuated MIF-induced ERK phosphorylation”. For the same compound, on MIF [1], the IC50 is 71 ± 3 nM, the “LE (ligand efficiency)” value is 0.37 and the “LLE (lipophilic ligand efficiency)” value is recorded as 5.80. The “mode of inhibition (enzyme kinetics)” value on MIF [1] (Lineweaver–Burk plot vs 4-HPP) is recorded as “binds in competition with 4-HPP”. Moreover, the “increased potency compared to precursor 6l” value at MIF [1] (vs 6l) came to 10 fold. In addition, the “fluorescence quenching by BSA” value in [5] is “no fluorescence quenching”. In addition, the cell viability result with A549 cells [6] is reported as “did not inhibit cell viability”. Besides, the colony formation result in the data set with A549 cells [7] (2.5 μM) is listed as “significantly lower numbers of colonies”. Besides, the colony formation entry in the data set with A549 cells [7] (10 μM) was “significantly lower numbers of colonies”. The compound further yielded a fluorescence quantum yield in data set [3] of 0.32.
For the compound `COc1ccc(N2Cc3ccc(O)cc3OC2=O)cc1OC` [Compound 8, 3-(3,4-Dimethoxyphenyl)-7-hydroxy-3,4-dihydro-2H-benzo[e][1,3]oxazin-2-one, reference compound], on MIF [1], the “LE (ligand efficiency)” value stood at 0.43 and the “LLE (lipophilic ligand efficiency)” value is given as 4.85. Further, on MIF–sCD74 interaction, the “inhibition of MIF–sCD74 binding” value is listed as “did not demonstrate inhibition”. The EC50 on MIF [8] is 386 ± 44 nM.
As to `O=C(NCc1cn(-c2ccc(O)c(F)c2)nn1)c1cc2cc(Cl)ccc2[nH]1` [Compound 13, 5-chloro-N-((1-(3-fluoro-4-hydroxyphenyl)-1H-1,2,3-triazol-4-yl)methyl)-1H-indole-2-carboxamide, reference compound], on MIF [1], the “LE (ligand efficiency)” value worked out at 0.30 and the “LLE (lipophilic ligand efficiency)” value was 2.05. Moreover, in the data set with A549 cells [7] (10 μM), the colony formation result is given as “inhibited colony formation”.
As for `COC(=O)CC1CC(c2ccc(O)cc2)=NO1` (stereo not drawn) [ISO-1, methyl 2-(3-(4-hydroxyphenyl)-4,5-dihydroisoxazol-5-yl)acetate, reference compound], the “inhibition of MIF–sCD74 binding” value at MIF–sCD74 interaction is reported as “did not demonstrate inhibition”. In addition, in the data set on A549 cells [7] (100 μM), the colony formation result is “inhibited colony formation”.
